According to ChEMBL document CHEMBL1156597, “Structure-activity relationship of kahalalide F synthetic analogues” (J Med Chem, 2008):

Key:
DU-145 = assay: Cytotoxicity against human DU145 cells after 48 hrs by SRB assay; format: functional, cell-based; details: Homo sapiens, DU-145, 48 h; for CC50: read-out: LC50 (the source's name)
Method in brief: (§1)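 Cells grown in RPMI 1640 with 10% FBS and penicillin/streptomycin at 37 °C and 5% CO₂, trypsinized, then seeded at 5 × 10³/well. After 18 h drug-free attachment, samples in DMSO/EtOH/PBS (0.5:0.5:99) were added for 48 h continuous exposure. Cells were fixed with cold TCA (1 h, 4 °C) and stained with SRB (10 min). Tris-solubilized stain read at 490 nm. Triplicate wells, mean ± SD; GI₅₀ derived.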

LNCaP = assay: Cytotoxicity against human LNcaP cells after 48 hrs by SRB assay; format: functional; details: for CC50: read-out: LC50 (the source's name); method in brief: as §1
[1] = Cytotoxicity against human IGROV cells after 48 hrs by SRB assay; format: functional; details: for CC50: read-out: LC50 (the source's name); method in brief: as §1
[2] = Cytotoxicity against human IGROV-ET cells after 48 hrs by SRB assay; format: functional; details: for CC50: read-out: LC50 (the source's name); method in brief: as §1
SK-BR-3 = assay: Cytotoxicity against human SKBR3 cells after 48 hrs by SRB assay; format: functional; details: SK-BR-3, 48 h; for CC50: read-out: LC50 (the source's name); for GI50: read-out: GI50; method in brief: as §1
SK-MEL-28 = assay: Cytotoxicity against human SK-MEL-28 cells after 48 hrs by SRB assay; format: functional, cell-based; details: Homo sapiens, SK-MEL-28, 48 h; for CC50: read-out: LC50 (the source's name); method in brief: as §1
A549 = assay: Cytotoxicity against human A549 cells after 48 hrs by SRB assay; format: functional, cell-based; details: Homo sapiens, A549, 48 h; method in brief: as §1
K562 = assay: Cytotoxicity against human K562 cells after 48 hrs by SRB assay; format: functional; details: K562, 48 h; for CC50: read-out: LC50 (the source's name); method in brief: as §1
PANC-1 = assay: Cytotoxicity against human PANC1 cells after 48 hrs by SRB assay; format: functional; details: PANC-1, 48 h; for CC50: read-out: LC50 (the source's name); method in brief: as §1
HT-29 = assay: Cytotoxicity against human HT29 cells after 48 hrs by SRB assay; format: functional, cell-based; details: Homo sapiens, HT-29, 48 h; for CC50: read-out: LC50 (the source's name); method in brief: as §1
LoVo = assay: Cytotoxicity against human LoVo cells after 48 hrs by SRB assay; format: functional; details: for CC50: read-out: LC50 (the source's name)
HeLa = assay: Cytotoxicity against human HeLa cells after 48 hrs by SRB assay; format: functional; details: for CC50: read-out: LC50 (the source's name); method in brief: as §1
[3] = Cytotoxicity against human HeLa-APL cells after 48 hrs by SRB assay; format: functional; method in brief: as §1

Structure (SMILES) | CC50 (DU-145) [nM] | GI50 (LNCaP) [nM] | TGI (LNCaP) [nM] | CC50 (LNCaP) [nM] | CC50 [1] [nM] | CC50 [2] [nM] | CC50 (SK-BR-3) [nM] | CC50 (SK-MEL-28) [nM] | LC50 (A549) [nM] | CC50 (K562) [nM] | CC50 (PANC-1) [nM] | CC50 (HT-29) [nM] | CC50 (LoVo) [nM] | CC50 (HeLa) [nM] | LC50 (concentration giving 50% net cell kill) [3] [nM] | GI50 (DU-145; read-out: GI50) [nM] | TGI (SK-BR-3) [nM] | GI50 (SK-BR-3) [nM] | GI50 (SK-MEL-28; read-out: GI50) [nM] | GI50 (A549; read-out: GI50) [nM] | further results
C/C=C1\NC(=O)[C@H](Cc2ccccc2)NC(=O)[C@@H](C(C)C)NC(=O)[C@@H]([C@H](C)CC)NC(=O)[C@H](NC(=O)[C@H](NC(=O)[C@H](CCCN)NC(=O)[C@H]2CCCN2C(=O)[C@H](NC(=O)[C@@H]2CCCN2C(=O)[C@@H](NC(=O)[C@H](NC(=O)CCCC(C)C)C(C)C)[C@@H](C)O)C(C)C)[C@H](C)CC)[C@H](C)OC(=O)[C@H](C(C)C)NC1=O | 1650 | 347 | 3240 | 1540 | 632 | 703 | 2780 | 1440 | 1910 | 2440 | 2540 | 887 | 4790 | 1040 | 1320 |  |  |  |  |  | 
C/C=C1\NC(=O)[C@H](Cc2ccccc2)NC(=O)[C@@H](C(C)C)NC(=O)[C@@H]([C@H](C)CC)NC(=O)[C@H](NC(=O)[C@H](NC(=O)[C@H](CCCN)NC(=O)[C@H]2CCCN2C(=O)[C@H](NC(=O)[C@H](CC(C)C)NC(=O)[C@@H](NC(=O)[C@H](NC(=O)CCCC(C)C)C(C)C)[C@@H](C)O)C(C)C)[C@H](C)CC)[C@H](C)OC(=O)[C@H](C(C)C)NC1=O | 863 | 1030 | 1120 | 1230 | 375 | 383 | 689 | 8750 | 1110 | 2300 | 2510 | 479 | 337 | 765 | 807 | 941 | 482 | 445 | 964 | 1280 | GI50 (DU-145): 903 nM; TGI [1]: 4020 nM; GI50 ([1]; read-out: GI50): 464 nM; TGI [2]: 380 nM; GI50 ([2]; read-out: GI50): 350 nM; TGI (SK-MEL-28): 9120 nM; TGI (A549): 1190 nM; GI50 (K562): 2100 nM; TGI (K562): 2210 nM; GI50 (PANC-1): 3290 nM; TGI (PANC-1): 4870 nM; GI50 (HT-29): 612 nM; TGI (HT-29): 679 nM; GI50 (LoVo): 312 nM; TGI (LoVo): 324 nM; GI50 (HeLa): 1020 nM; TGI (HeLa): 887 nM; GI50 [3]: 939 nM; TGI [3]: 871 nM
C/C=C1\NC(=O)[C@H](Cc2ccccc2)NC(=O)[C@@H](C(C)C)NC(=O)[C@@H]([C@H](C)CC)NC(=O)[C@H](NC(=O)[C@H](NC(=O)[C@H](CCCN)NC(=O)[C@H]2CCCN2C(=O)[C@H](NC(=O)[C@H](NC(=O)[C@@H](NC(=O)[C@H](NC(=O)CCCC(C)C)C(C)C)[C@@H](C)O)C(C)C)C(C)C)[C@H](C)CC)[C@H](C)OC(=O)[C@H](C(C)C)NC1=O | 1650 | 2440 | 3230 | 1540 | 631 | 702 | 2310 | 1440 | 1910 | 2430 | 2530 | 886 | 3110 | 1040 | 1320 | 3130 | 3230 | 3690 |  | 5090 | TGI (DU-145): 3800 nM; TGI (A549): 4230 nM; GI50 (K562): 4290 nM; TGI (K562): 4830 nM; GI50 (PANC-1): 4430 nM; TGI (PANC-1): 4920 nM; GI50 (HT-29): 4840 nM; TGI (HT-29): 3930 nM; GI50 (LoVo): 3310 nM; TGI (LoVo): 3210 nM; GI50 [3]: 3400 nM; TGI [3]: 3040 nM
C/C=C1\NC(=O)[C@H](Cc2ccccc2)NC(=O)[C@@H](C(C)C)NC(=O)[C@@H]([C@H](C)CC)NC(=O)[C@H](NC(=O)[C@H](NC(=O)[C@H](CCCN)NC(=O)[C@H]2CCCN2C(=O)[C@H](NC(=O)[C@@H](NC(=O)[C@@H](NC(=O)[C@H](NC(=O)CCCCCCCCCCCCCCCCCCC)C(C)C)[C@@H](C)O)C(C)C)C(C)C)[C@H](C)CC)[C@H](C)OC(=O)[C@H](C(C)C)NC1=O | 2030 |  |  | 296 | 1230 | 1210 | 865 | 432 | 383 | 910 | 423 | 877 | 960 | 477 | 2030 |  |  |  | 1890 | 1880 | GI50 (SK-MEL-28): 905 nM; GI50 (A549): 850 nM
C/C=C1\NC(=O)[C@H](Cc2ccccc2)NC(=O)[C@@H](C(C)C)NC(=O)[C@@H]([C@H](C)CC)NC(=O)[C@H](NC(=O)[C@H](NC(=O)[C@H](CCCN)NC(=O)[C@H]2CCCN2C(=O)[C@H](NC(=O)[C@H](Cc2ccccc2)NC(=O)[C@@H](NC(=O)[C@H](NC(=O)CCCC(C)C)C(C)C)[C@@H](C)O)C(C)C)[C@H](C)CC)[C@H](C)OC(=O)[C@H](C(C)C)NC1=O | 785 | 857 | 941 | 1030 | 343 | 262 | 260 | 760 | 960 | 1380 | 2450 | 69.5 | 333 | 607 | 768 | 612 | 323 | 325 | 730 | 722 | GI50 (DU-145): 752 nM; GI50 [1]: 250 nM; GI50 ([1]; read-out: GI50): 337 nM; GI50 [2]: 184 nM; GI50 ([2]; read-out: GI50): 194 nM; GI50 (SK-MEL-28): 739 nM; GI50 (A549): 875 nM; GI50 (K562): 1740 nM; TGI (K562): 1560 nM; GI50 (PANC-1): 2540 nM; TGI (PANC-1): 3530 nM; GI50 (LoVo): 290 nM; TGI (LoVo): 310 nM; GI50 (HeLa): 432 nM; TGI (HeLa): 542 nM; GI50 [3]: 816 nM; TGI [3]: 795 nM
C/C=C1\NC(=O)[C@H](Cc2ccccc2)NC(=O)[C@@H](C(C)C)NC(=O)[C@@H]([C@H](C)CC)NC(=O)[C@H](NC(=O)[C@H](NC(=O)[C@H](CCCN)NC(=O)[C@H]2CCCN2C(=O)[C@H](NC(=O)[C@H](C)NC(=O)[C@@H](NC(=O)[C@H](NC(=O)CCCC(C)C)C(C)C)[C@@H](C)O)C(C)C)[C@H](C)CC)[C@H](C)OC(=O)[C@H](C(C)C)NC1=O | 1680 | 2800 | 3300 | 1570 | 533 | 599 | 2170 | 1470 | 1940 | 2480 | 2580 | 665 | 2990 | 1060 | 1350 | 3900 | 2960 | 3250 | 3450 | 3730 | TGI (DU-145): 3870 nM; GI50 [1]: 934 nM; GI50 ([1]; read-out: GI50): 2000 nM; GI50 [2]: 863 nM; GI50 ([2]; read-out: GI50): 1250 nM; TGI (SK-MEL-28): 3070 nM; TGI (A549): 4310 nM; GI50 (K562): 4320 nM; TGI (K562): 4930 nM; GI50 (LoVo): 2680 nM; TGI (LoVo): 2830 nM; GI50 (HeLa): 3100 nM; TGI (HeLa): 2830 nM; GI50 [3]: 3270 nM; TGI [3]: 3100 nM
C/C=C1\NC(=O)[C@H](Cc2ccccc2)NC(=O)[C@@H](C(C)C)NC(=O)[C@@H]([C@H](C)CC)NC(=O)[C@H](NC(=O)[C@H](NC(=O)[C@H](CCCN)NC(=O)[C@H]2CCCN2C(=O)[C@H](NC(=O)[C@H](CCC(N)=O)NC(=O)[C@@H](NC(=O)[C@H](NC(=O)CCCC(C)C)C(C)C)[C@@H](C)O)C(C)C)[C@H](C)CC)[C@H](C)OC(=O)[C@H](C(C)C)NC1=O | 1620 | 3120 | 3170 | 1510 | 619 | 689 | 2720 | 1410 | 1870 | 2390 | 2480 | 869 | 4690 | 1020 | 1300 |  |  |  |  |  | 
